Measurements published in ChEMBL document CHEMBL1131410, “Synthesis and biological evaluation of 4-chloro-3, 5-dinitrobenzotrifluoride analogues as antileishmanial agents” (J Med Chem, 1998).

Key:
Cricetinae gen. sp. [1] = experiment: Percent suppression of parasitaemia was measured in vivo against Visceral Leishmania donovani in hamsters at 208 mg/kg of dosage level.; format: functional
Outline: (§1)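 Hamsters, six per group, infected intracardially with 1.0×10^7 L. donovani Khartoum amastigotes from donor hamster spleens. Dosed intramuscularly for 4 consecutive days starting day 3 post-infection and screened blind. On day 7 the animals were sacrificed and total parasite number per liver was counted. Result expressed as % suppression of parasitemia.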

Cricetinae gen. sp. [2] = experiment: Percent suppression of parasitaemia was measured in vivo against Visceral Leishmania donovani in hamsters at 52 mg/kg of dosage level.; format: functional; outline: as §1
[3] = Partition coefficient (logP); format: physicochemical; details: octanol/water
Leishmania donovani [4] = experiment: In vitro inhibition of Leishmania donovani parasite; format: functional, organism-based
Outline: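 L. donovani MHOM/SD/62/1S-CL2D axenic amastigote-like forms, seeded at 10^6 cells/mL in amastigote medium with or without drug (DMSO at most 1.25% v/v). Incubated 72 h at 37 °C, humid 5% CO2. A tetrazolium-type Cell Titer reagent was then added for a further 8–12 h and absorbance read at 490 nm. IC50 fitted by a four-parameter log dose-response equation.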

Cricetinae gen. sp. [5] = experiment: % suppression of parasitaemia was measured in vivo against Visceral Leishmania donovani in hamsters at 208 mg/kg of dosage level.; format: functional, Cricetulus griseus
Cricetinae gen. sp. [6] = experiment: % suppression of parasitaemia was measured in vivo against Visceral Leishmania donovani in hamsters at 52 mg/kg of dosage level.; format: functional, Cricetulus griseus
Leishmania donovani [7] = experiment: Compound was evaluated in vitro against Leishmania donovani parasite; format: functional, organism-based
Outline: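 Axenic amastigote-like L. donovani (MHOM/SD/62/1S-CL2D), seeded at 10^6 cells/mL with or without drug, DMSO ≤1.25% (v/v), 72 h at 37 °C, 5% CO2. Tetrazolium-type dehydrogenase reagent added, further 8–12 h, absorbance at 490 nm; IC50 from four-parameter log dose-response fit.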

Cricetinae gen. sp. [8] = experiment: Percent suppression of parasitaemia was measured in vivo against Visceral Leishmania donovani in hamsters at 13 mg/kg of dosage level.; format: functional, Cricetulus griseus; outline: as §1

| Molecule | logP [3] | IC50 (Leishmania donovani [4]) [µM] | other results |
| --- | --- | --- | --- |
| MEGLUMINE ANTIMONATE | – | – | Suppression (Cricetinae gen. sp. [1]; Cricetulus griseus): 73%; Suppression (Cricetinae gen. sp. [2]; Cricetulus griseus): 27% |
| O=S(=O)(c1cc(C(F)(F)F)ccc1Cl)N1CCCCC1 | 4.01 | 110 | – |
| CCN(CC)CCNS(=O)(=O)c1cc(C(F)(F)F)ccc1Cl | 3.85 | > 450 | – |
| O=S(=O)(c1cc(C(F)(F)F)ccc1F)N1CCCC1 | 2.9 | > 450 | – |
| NS(=O)(=O)c1cc(C(F)(F)F)ccc1F | 1.68 | > 450 | – |
| O=S(=O)(c1cc(C(F)(F)F)ccc1Cl)N1CCN(c2ccccn2)CC1 | 3.45 | 44 | – |
| CN1CCN(S(=O)(=O)c2cc(C(F)(F)F)ccc2Cl)CC1 | 3.16 | 321 | – |
| O=S(=O)(c1cc(C(F)(F)F)ccc1Cl)N1CCCCCC1 | 4.57 | 56 | – |
| O=[N+]([O-])c1cc(C(F)(F)F)cc([N+](=O)[O-])c1Cl [CHLORALIN] | 3.43 | – | Suppression (Cricetinae gen. sp. [5]): 32%; Suppression (Cricetinae gen. sp. [6]): 21%; IC50 (Leishmania donovani [7]): 1.3 µM |
| O=S(=O)(c1cc(C(F)(F)F)ccc1F)N1CCCCC1 | 3.47 | 418 | – |
| NS(=O)(=O)c1cc(C(F)(F)F)ccc1Cl | 1.98 | > 450 | – |
| O=S(=O)(c1cc(C(F)(F)F)ccc1N1CCCC1)N1CCCC1 | 3.57 | 23 | Suppression (Cricetinae gen. sp. [8]): 16%; Suppression (Cricetinae gen. sp. [1]): 30%; Suppression (Cricetinae gen. sp. [2]): 29% |
| CN1CCN(S(=O)(=O)c2cc(C(F)(F)F)ccc2F)CC1 | 2.61 | 199 | – |
| CCN(CC)CCNS(=O)(=O)c1cc(C(F)(F)F)ccc1F | 3.3 | > 450 | – |
| O=S(=O)(c1cc(C(F)(F)F)ccc1F)N1CCCCCC1 | 4.03 | 108 | Suppression (Cricetinae gen. sp. [8]): 11%; Suppression (Cricetinae gen. sp. [1]): 19%; Suppression (Cricetinae gen. sp. [2]): 13% |
| O=S(=O)(c1cc(C(F)(F)F)ccc1F)N1CCN(c2ccccn2)CC1 | 2.91 | > 450 | – |
| CNS(=O)(=O)c1cc(C(F)(F)F)ccc1F | 2.08 | > 450 | – |
| O=S(=O)(c1cc(C(F)(F)F)ccc1Cl)N1CCCC1 | 3.44 | 115 | – |
| CNS(=O)(=O)c1cc(C(F)(F)F)ccc1Cl | 2.63 | > 450 | – |
